Experimental findings from ChEMBL document CHEMBL1641391, “Caffeic acid esters and lignans from Piper sanguineispicum” (J Nat Prod, 2010) are described below.

Experiment [1] is described as follows: Cytotoxicity against mouse peritoneal macrophages assessed as cell viability after 48 hrs by hematocytometer. Type of experiment: cell-based. The conditions noted are these: Peritoneal macrophage cell.
Experiment [2] relates to MCF7. Nature of the experiment: Cytotoxicity against human MCF7 cells assessed as [3H]-hypoxanthine incorporation after 48 hrs. Type of experiment: cell-based. An outline of the steps: (§1)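 Cells grown in RPMI with 10% fetal calf serum and exposed to serial compound dilutions for 48 h. Growth measured by [3H]-hypoxanthine incorporation relative to untreated control cultures. Inhibition percentages plotted versus concentration; IC50 read graphically.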

Experiment [3] has as its system Leishmania amazonensis. Nature of the experiment: Antileishmanial activity against Leishmania amazonensis MHOM/BR/76/LTB-012 axenic amastigotes after 72 hrs by MTT assay. The experiment is classed as functional, organism-based. The conditions noted are these: MHOM/BR/76/LTB-012, 72 h. An outline of the steps: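 Axenic amastigotes kept by weekly subpassage in MAA/20 medium, 32 ± 1 °C, 5% CO2. Seeded in 96-well plates. Compounds in DMSO tested at four concentrations (50–0.05 µg/mL or 50–0.2 µg/mL, depending on compound) for 72 h. MTT added for 4 h, stopped with 2-propanol/SDS, OD read at 570 nm. % inhibition computed against untreated control; IC50 from inhibition curve. Triplicates; amphotericin B reference.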

Experiment [4] deals with Vero. Nature of the experiment: Cytotoxicity against african green monkey Vero cells assessed as [3H]-hypoxanthine incorporation after 48 hrs. The experiment is classed as cell-based. The conditions noted are these: Chlorocebus sabaeus. Summed up:
as §1

Bounds are passed on as bounds.

Usually IC50 stands for the point on the concentration scale where inhibition reaches its midpoint. For `CCC[C@H](C)OC(=O)/C=C/c1ccc(O)c(O)c1`, the IC50 in experiment [1] was found to be 72 µM; in experiment [2], 14 µM; in experiment [3] it was 2 µM; in experiment [4], 62 µM.

As to `CCCCC[C@H](C)OC(=O)/C=C/c1ccc(O)c(O)c1`, the IC50 turned out to be 16.1 µM in experiment [1], 10.6 µM in experiment [2], 10 µM in experiment [3] and 89.8 µM in experiment [4].

With `CCCCCCC[C@H](C)OC(=O)/C=C/c1ccc(O)c(O)c1`, the IC50 worked out at 12.7 µM in experiment [1], 3.2 µM in experiment [2], 1.8 µM in experiment [3] and 31 µM in experiment [4].

On to `O=C1OC[C@H]([C@H](O)c2ccc3c(c2)OCO3)[C@H]1Cc1ccc2c(c1)OCO2`, for which the values for the IC50 in experiment [2], in experiment [3] and in experiment [4] were 151 µM, 79.4 µM and 114 µM, respectively.

Regarding `C[C@@H]1[C@H](O)[C@@H](C)/C=C/C=C/C=C/C=C/C=C/C=C/C=C/[C@H](O[C@@H]2O[C@H](C)[C@@H](O)[C@H](N)[C@@H]2O)C[C@@H]2O[C@](O)(C[C@@H](O)C[C@@H](O)[C@H](O)CC[C@@H](O)C[C@@H](O)CC(=O)O[C@H]1C)C[C@H](O)[C@H]2C(=O)O` [AMPHOTERICIN B], the half-maximal inhibitory concentration (IC50) in experiment [1] came out at 3.6 µM; in experiment [3] it was 0.11 µM.

Turning to `O=C(O)/C=C/c1ccc(O)c(O)c1` [CAFFEIC ACID], the IC50 in experiment [1] is over 550 µM; in experiment [2], over 550 µM; in experiment [3] it was 17.8 µM; in experiment [4], over 550 µM.

Regarding `OC[C@H](Cc1ccc2c(c1)OCO2)[C@H](CO)Cc1ccc2c(c1)OCO2` [DIHYDROCUBEBIN], the 50% inhibitory concentration (IC50) was 89.4 µM in experiment [2], over 140 µM in experiment [3] and 83.8 µM in experiment [4].

On to `O=C(CC(CO)C(=O)c1ccc2c(c1)OCO2)c1ccc2c(c1)OCO2` (stereo not given) [JUSTIFLORINOL], for which the IC50 was 140 µM in experiment [2], over 140 µM in experiment [3] and over 281 µM in experiment [4].

For `O=C1OC[C@H]([C@H](O)c2ccc3c(c2)OCO3)[C@H]1C(=O)c1ccc2c(c1)OCO2` [SANGUINOLIGNAN A], the IC50 was over 260 µM in experiment [1], 146 µM in experiment [2], 36.7 µM in experiment [3] and 109 µM in experiment [4].

Consider `O=C1OC[C@@H]([C@H](O)c2ccc3c(c2)OCO3)[C@H]1C(=O)c1ccc2c(c1)OCO2` [SANGUINOLIGNAN B], for which the values for the IC50 in experiment [2], in experiment [3] and in experiment [4] were 250 µM, over 130 µM and over 260 µM, respectively.

In the case of `COc1ccc([C@@H](OC(C)=O)[C@H]2COC(=O)[C@@H]2C(=O)c2ccc3c(c2)OCO3)cc1OC` [SANGUINOLIGNAN C], the IC50 in experiment [2] is 79.2 µM; in experiment [3] it was 105 µM; in experiment [4], over 226 µM.

Consider `CC(=O)O[C@H](c1ccc2c(c1)OCO2)[C@H]1C(=O)OC[C@@H]1C(=O)c1ccc2c(c1)OCO2` [SANGUINOLIGNAN D], for which the IC50 in experiment [2] is 17.1 µM; in experiment [3], 69.7 µM; in experiment [4] it was 82.1 µM.
